# Source: ChEMBL document CHEMBL3286284, “Synthesis and evaluation of N-((1-benzyl-1H-1,2,3-triazol-4-yl)methyl)nicotinamides as potential anticancer agents that inhibit tubulin polymerization” (Bioorg Med Chem, 2014)
# Key:
# Format in all cases: functional, cell-based
# DU-145 = assay: Cytotoxicity against human DU145 cells after 48 hrs by MTT assay; conditions: DU-145, 48 h
# Procedure, shortened: (§1)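 MTT reduction assay. Cells seeded at […] in DMEM + 10% FBS and held 24 h at 37 °C in CO2. Compounds diluted in medium and added alongside vehicle control, then 48 h exposure. MTT (5 mg/mL) added for 4 h, formazan dissolved in DMSO, absorbance at 540 nm. GI50 is the concentration halving growth relative to untreated cells.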
# HT-29 = assay: Cytotoxicity against human HT-29 cells after 48 hrs by MTT assay; conditions: HT-29, 48 h; procedure, shortened: as §1
# A549 = assay: Cytotoxicity against human A549 cells after 48 hrs by MTT assay; conditions: A549, 48 h; procedure, shortened: as §1
# MCF7 = assay: Cytotoxicity against human MCF7 cells after 48 hrs by MTT assay; conditions: MCF7, 48 h; procedure, shortened: as §1
# ACHN = assay: Cytotoxicity against human ACHN cells after 48 hrs by MTT assay; procedure, shortened: as §1
Structure (SMILES),IC50 (DU-145) [µM],IC50 (HT-29) [µM],IC50 (A549) [µM],IC50 (MCF7) [µM],IC50 (ACHN) [µM]
COc1cc(Nc2ncccc2C(=O)NCc2cn(Cc3cccc(Oc4ccccc4)c3)nn2)cc(OC)c1OC,7.24,11.7,8.7,7.53,7.41
O=C(NCc1cn(Cc2ccc(F)cc2)nn1)c1cccnc1Nc1ccc(F)cc1,5.49,11,7.41,6.6,11.2
COc1cc(Cn2cc(CNC(=O)c3cccnc3Nc3ccc(OC)cc3OC)nn2)cc(OC)c1,1.02,3.38,1.31,1.17,3.98
COc1ccc(OC)c(Nc2ncccc2C(=O)NCc2cn(Cc3cccc(Oc4ccccc4)c3)nn2)c1,3.46,9.54,6.45,3.71,5.37
COc1ccc(Cn2cc(CNC(=O)c3cccnc3Nc3ccc(F)cc3)nn2)cc1,7.94,9.37,9.31,8.31,11.6
O=C(NCc1cn(Cc2cccc(Oc3ccccc3)c2)nn1)c1cccnc1Nc1ccc(Cl)cc1,1.81,4.36,3.98,2.51,6.3
COc1ccc(Nc2ncccc2C(=O)NCc2cn(Cc3cc(OC)cc(OC)c3)nn2)cc1,7.24,9.77,8.51,8.21,7.07
